Experimental data reported in ChEMBL document CHEMBL1781959, “Synthesis and in vitro antitumor activity of substituted quinazoline and quinoxaline derivatives: search for anticancer agent” (Eur J Med Chem, 2011).

Tests used:
BT-549 = experiment: Anticancer activity against human BT549 cells assessed as cell growth promotion at 10^-5 M after 48 hrs by SRB assay relative to control; assay type: functional
NCI-H522 = experiment: Anticancer activity against human NCI-H522 cells assessed as cell growth promotion at 10^-5 M after 48 hrs by SRB assay relative to control; assay type: functional
UACC-62 = experiment: Anticancer activity against human UACC62 cells assessed as cell growth promotion at 10^-5 M after 48 hrs by SRB assay relative to control; assay type: functional
A498 = experiment: Anticancer activity against human A498 cells assessed as cell growth promotion at 10^-5 M after 48 hrs by SRB assay relative to control; assay type: functional
NCI-H460 [1] = experiment: Anticancer activity against human NCI-H460 cells assessed as cell growth promotion at 10^-5 M after 48 hrs by SRB assay relative to control; assay type: functional
786-0 = experiment: Anticancer activity against human 786-0 cells assessed as cell growth promotion at 10^-5 M after 48 hrs by SRB assay relative to control; assay type: functional
SK-MEL-2 [2] = experiment: Anticancer activity against human SK-MEL-2 cells assessed as cell growth promotion at 10^-5 M after 48 hrs by SRB assay relative to control; assay type: functional
OVCAR-5 = experiment: Anticancer activity against human OVCAR5 cells assessed as cell growth promotion at 10^-5 M after 48 hrs by SRB assay relative to control; assay type: functional
A549 = experiment: Anticancer activity against human A549 cells assessed as cell growth promotion at 10^-5 M after 48 hrs by SRB assay relative to control; assay type: functional
CAKI-1 = experiment: Anticancer activity against human Caki1 cells assessed as cell growth promotion at 10^-5 M after 48 hrs by SRB assay relative to control; assay type: functional
LOX IMVI = experiment: Anticancer activity against human LOXIMVI cells assessed as cell growth promotion at 10^-5 M after 48 hrs by SRB assay relative to control; assay type: functional
NCI-H322M = experiment: Anticancer activity against human NCI-H322M cells assessed as cell growth promotion at 10^-5 M after 48 hrs by SRB assay relative to control; assay type: functional
OVCAR-3 = experiment: Anticancer activity against human OVCAR3 cells assessed as cell growth promotion at 10^-5 M after 48 hrs by SRB assay relative to control; assay type: functional
OVCAR-4 = experiment: Anticancer activity against human OVCAR4 cells assessed as cell growth promotion at 10^-5 M after 48 hrs by SRB assay relative to control; assay type: functional
SNB-75 = experiment: Anticancer activity against human SNB75 cells assessed as cell growth promotion at 10^-5 M after 48 hrs by SRB assay relative to control; assay type: functional
MDA-MB-231 = experiment: Anticancer activity against human MDA-MB-231 cells assessed as cell growth promotion at 10^-5 M after 48 hrs by SRB assay relative to control; assay type: functional
CCRF-CEM [3] = experiment: Anticancer activity against human CCRF-CEM cells assessed as cell growth promotion at 10^-5 M after 48 hrs by SRB assay relative to control; assay type: functional
TK-10 = experiment: Anticancer activity against human TK10 cells assessed as cell growth promotion at 10^-5 M after 48 hrs by SRB assay relative to control; assay type: functional
Malme-3M [4] = experiment: Anticancer activity against human MALME-3M cells assessed as cell growth promotion at 10^-5 M after 48 hrs by SRB assay relative to control; assay type: functional
PC-3 = experiment: Anticancer activity against human PC3 cells assessed as cell growth promotion at 10^-5 M after 48 hrs by SRB assay relative to control; assay type: functional
EKVX = experiment: Anticancer activity against human EKVX cells assessed as cell growth promotion at 10^-5 M after 48 hrs by SRB assay relative to control; assay type: functional
ACHN = experiment: Cytotoxicity against human ACHN cells after 48 hrs by SRB assay; assay type: cell-based
How it was run: (§1)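 NCI-60 five-dose screen in RPMI 1640 with 5% FBS and 2 mM L-glutamine; 5000–40,000 cells/well, 24 h pre-incubation. DMSO stocks diluted to 0.01, 0.1, 1, 10 and 100 μM final; 48 h at 37 °C, 5% CO2. Fixed with TCA (10% final adherent, 16% suspension), stained with 0.4% SRB, A515. GI50, TGI and LC50 taken from time-zero, control and test absorbances.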

SF-295 = experiment: Growth inhibition of human SF295 cells after 48 hrs by SRB assay; assay type: functional; settings: SF-295, 48 h
How it was run: (§2)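 NCI 60-panel five-dose assay at 0.01, 0.1, 1, 10 and 100 μM. Cells in RPMI 1640 with 5% FBS and 2 mM L-glutamine, preincubated 24 h, with time-zero plates TCA-fixed. Drug exposure 48 h at 37 °C. Read by SRB staining at 515 nm. GI50 is the concentration where [(Ti−Tz)/(C−Tz)]×100 = 50, taken from log concentration versus % growth curves.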

CCRF-CEM [5] = experiment: Cytotoxicity against human CCRF-CEM cells after 48 hrs by SRB assay; assay type: cell-based; how it was run: as §1
SK-MEL-2 [6] = experiment: Cytotoxicity against human SK-MEL-2 cells after 48 hrs by SRB assay; assay type: cell-based; settings: sk-mel-2, 48 h; how it was run: as §1
IGROV-1 = experiment: Growth inhibition of human IGROV1 cells after 48 hrs by SRB assay; assay type: functional; settings: IGROV-1, 48 h; how it was run: as §2
SW-620 = experiment: Cytotoxicity against human SW620 cells after 48 hrs by SRB assay; assay type: cell-based; settings: sw-620, 48 h
How it was run: (§3)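 NCI-60 five-dose screen. Cells grown in RPMI 1640 with 5% FBS and 2 mM L-glutamine and pre-incubated 24 h; a time-zero plate is TCA-fixed. Drug added at 0.01, 0.1, 1, 10 and 100 µM (DMSO stock) for 48 h at 37 °C, 5% CO2. Fixed with cold TCA (10% final for adherent, 16% for suspension cells), stained with 0.4% SRB, A515. GI50, TGI and LC50 taken from dose-response curves.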

UO-31 = experiment: Growth inhibition of human UO31 cells after 48 hrs by SRB assay; assay type: functional; settings: UO-31, 48 h
How it was run: (§4)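 NCI-60 panel cells grown in RPMI 1640 with 5% FBS and 2 mM L-glutamine, then seeded at 5000–40,000 cells/well by doubling time and preincubated for 24 h. Compound in DMSO was tested either at 10^-5 M alone or at 0.01–100 μM in five doses, for 48 h at 37 °C. Cells were fixed with cold TCA (10% final), stained with SRB, and read at 515 nm. GI50 was taken from % growth relative to time-zero and control wells.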

NCI-H460 [7] = experiment: Cytotoxicity against human NCI-H460 cells after 48 hrs by SRB assay; assay type: cell-based; settings: nci-h460, 48 h; how it was run: as §1
Malme-3M [8] = experiment: Growth inhibition of human MALME-3M cells after 48 hrs by SRB assay; assay type: functional; how it was run: as §2
U-251 = experiment: Cytotoxicity against human U251 cells after 48 hrs by SRB assay; assay type: cell-based; settings: u-251, 48 h; how it was run: as §3
UACC-257 = experiment: Growth inhibition of human UACC257 cells after 48 hrs by SRB assay; assay type: functional; settings: UACC-257, 48 h; how it was run: as §4

`N#Cc1ccc(/C=C/c2ccc(NC(=O)c3ccccc3NC(=O)c3ccco3)cc2)cc1` was tested, and the Activity (BT-549) was 109%, the Activity (NCI-H522) was 106% and the Activity (UACC-62) was 99%. For the same compound, the Activity (A498) was 94.62%, the Activity (NCI-H460 [1]) was 116% and the Activity (786-0) was 115%. It also gave an Activity (SK-MEL-2 [2]) of 116%, an Activity (OVCAR-5) of 105% and an Activity (A549) of 101%. For the same compound, the Activity (CAKI-1) was 83.31%, the Activity (LOX IMVI) was 109% and the Activity (NCI-H322M) was 102%. The Activity (OVCAR-3) was 107%, the Activity (OVCAR-4) was 100% and the Activity (SNB-75) was 80%. For the same compound, the Activity (MDA-MB-231) was 94.46%, the Activity (CCRF-CEM [3]) was 96.43% and the Activity (TK-10) was 126%. The Activity (Malme-3M [4]) was 108%, the Activity (PC-3) was 109% and the Activity (EKVX) was 88.81%.

Compound `O=C(Nc1ccccc1C(=O)Nc1ccc(/C=C/c2ccc(O)cc2)cc1)c1ccccc1` has an Activity (BT-549) of 65.95%, an Activity (NCI-H522) of 69.87% and an Activity (UACC-62) of 40.16%. The Activity (A498) was 85.08%, the Activity (NCI-H460 [1]) was 92.1% and the Activity (786-0) was 81.43%. The Activity (SK-MEL-2 [2]) was 99.47%, the Activity (OVCAR-5) was 96.06% and the Activity (A549) was 75.71%. It also gave an Activity (CAKI-1) of 70.25%, an Activity (LOX IMVI) of 69.03% and an Activity (NCI-H322M) of 71.88%. The Activity (OVCAR-3) was 89.47%, the Activity (OVCAR-4) was 82.05% and the Activity (SNB-75) was 99.47%. The Activity (MDA-MB-231) was 76.35%, the Activity (CCRF-CEM [3]) was 40.37% and the Activity (TK-10) was 100%. The Activity (Malme-3M [4]) was 97.53%, the Activity (PC-3) was 61.81% and the Activity (EKVX) was 85.24%.

For `O=C(Nc1ccccc1C(=O)Nc1ccc(/C=C/c2ccc(Cl)cc2)cc1)c1ccco1`, the Activity (BT-549) was 127%, the Activity (NCI-H522) was 114% and the Activity (UACC-62) was 101%. It also gave an Activity (A498) of 69.42%, an Activity (NCI-H460 [1]) of 107% and an Activity (786-0) of 103%. It also gave an Activity (SK-MEL-2 [2]) of 136%, an Activity (OVCAR-5) of 108% and an Activity (A549) of 102%. It also gave an Activity (CAKI-1) of 89.89%, an Activity (LOX IMVI) of 94.63% and an Activity (NCI-H322M) of 110%. The Activity (OVCAR-3) was 109%, the Activity (OVCAR-4) was 101% and the Activity (SNB-75) was 71.39%. For the same compound, the Activity (MDA-MB-231) was 102%, the Activity (CCRF-CEM [3]) was 103% and the Activity (TK-10) was 127%. For the same compound, the Activity (Malme-3M [4]) was 115%, the Activity (PC-3) was 115% and the Activity (EKVX) was 80.41%.

Compound `O=c1c2ccccc2nc(-c2ccco2)n1/N=C/c1ccccc1Cl` has an Activity (BT-549) of 13.63%, an Activity (NCI-H522) of 10.38% and an LC50 (ACHN) of over 100 µM. It also gave an Activity (UACC-62) of 62.82%, a GI50 (SF-295) of 3.26 µM and a TGI (SF-295) of over 100 µM. For the same compound, the LC50 (CCRF-CEM [5]) was over 100 µM, the LC50 (SK-MEL-2 [6]) was over 100 µM and the GI50 (IGROV-1) was 6.12 µM. It also gave a TGI (IGROV-1) of over 100 µM, an Activity (A498) of 36.82% and an LC50 (SW-620) of over 100 µM. It also gave an Activity (NCI-H460 [1]) of 28.38%, a GI50 (UO-31) of 6.12 µM and a TGI (UO-31) of over 100 µM. The Activity (786-0) was 26.39%, the Activity (SK-MEL-2 [2]) was 67.89% and the Activity (OVCAR-5) was 37.89%. For the same compound, the Activity (A549) was 38.12%, the Activity (CAKI-1) was 62.86% and the Activity (LOX IMVI) was 34.24%. For the same compound, the Activity (NCI-H322M) was 36.23%, the LC50 (NCI-H460 [7]) was over 100 µM and the GI50 (Malme-3M [8]) was 7.23 µM. The TGI (Malme-3M [8]) was over 100 µM, the Activity (OVCAR-3) was 27.98% and the Activity (OVCAR-4) was 4.38%. For the same compound, the Activity (SNB-75) was 32.38%, the Activity (MDA-MB-231) was 52.12% and the LC50 (U-251) was over 100 µM. It also gave an Activity (CCRF-CEM [3]) of 83.12%, an Activity (TK-10) of 73.98% and an Activity (Malme-3M [4]) of 78.64%. The Activity (PC-3) was 78.23%, the GI50 (UACC-257) was 8.34 µM and the TGI (UACC-257) was over 100 µM. For the same compound, the Activity (EKVX) was 64.12%.
